Assay outcomes deposited in PubChem BioAssay by several laboratories.
NSD2 HMT inh – inhibitors of human histone methyltransferase NSD2 | inhibition, % at 12.5 µM | O96028 | 310,000 compounds, 0.54% hits | NSD2 peptide methylation, AlphaScreen, 120 min | AID 743445; in the data active = inhibition above about 50%
LEDGF integ inh – blocks HIV-1 LEDGF/p75-dependent DNA integration. TR-FRET IN-LEDGF/p75 DNA integration, Eu/Cy5. inhibition, % at 3.7 µM. 370,000 compounds, 0.64% hits;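 active = inhibition above the screen-wide mean plus 3 SD, cut at about 13% in these data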;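 note: signal is the Cy5 over europium emission ratio at 671 and 618 nm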
CASP6 VEID inh – caspase-6 (human) enzyme inhibition | purified caspase-6, Z-VEID-R110 cleavage fluorescence | inhibition, % at 12.5 µM | P55212 | 350,000 compounds, 0.53% hits | AID 686996;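 active = mean inhibition across replicates at least about 35%, with every replicate also reaching that limit, limit read from the data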
TDP2 inh – TDP2 (human) inhibition, absorbance primary screen | recombinant TDP2, T5PNP hydrolysis, p-nitrophenol absorbance 415 nm | 370,000 compounds, 0.34% hits | inhibition, % at 12.8 µM;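 active = inhibition above the mean of all tested compounds plus 3 SD, set per campaign, cut at about 25% in these data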
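System – recombinant human TDP2 · Quantity – TDP2 enzyme at 120 nM final · Doses – single concentration, 12.8 µM nominal, with 1% DMSO · Incubation – 2 h at 37 °C · Measured by – epi absorbance of p-nitrophenol freed from T5PNP by hydrolysis · Read-out – % inhibition relative to enzyme-containing and enzyme-free wells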
UHRF1 binding – human UHRF1 methylated DNA binding inhibitors; UHRF1 binding to methylated oligo, TR-FRET; inhibition, % at 4.4 µM; 370,000 compounds, 0.75% hits; AID 687016; in the data active = inhibition above about 21%;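 note: UHRF1 SRA domain binding a hemimethylated CpG hairpin DNA probe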
MBD2 inh – inhibitors of human MBD2 binding to methylated oligonucleotide | TR-FRET | 370,000 compounds, 0.31% hits | Q9UBB5 | inhibition, % at 4.4 µM; in the data active = inhibition above about 13%
Target sequence (Q9UBB5 whole entry, looked up): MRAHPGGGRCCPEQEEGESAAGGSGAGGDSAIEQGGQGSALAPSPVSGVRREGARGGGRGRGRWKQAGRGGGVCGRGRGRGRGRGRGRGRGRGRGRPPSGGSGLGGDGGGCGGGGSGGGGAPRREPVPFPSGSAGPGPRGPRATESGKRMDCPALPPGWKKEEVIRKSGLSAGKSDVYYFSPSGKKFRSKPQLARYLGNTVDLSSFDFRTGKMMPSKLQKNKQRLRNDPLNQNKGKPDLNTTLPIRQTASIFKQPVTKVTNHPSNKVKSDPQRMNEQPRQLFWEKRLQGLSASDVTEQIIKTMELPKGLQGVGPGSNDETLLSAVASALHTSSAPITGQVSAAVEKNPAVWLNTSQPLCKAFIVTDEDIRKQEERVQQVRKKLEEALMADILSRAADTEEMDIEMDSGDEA
IN multimer act – activates HIV-1 integrase multimerization in LEDGF counter-screen; TR-FRET HIV-1 integrase multimerization, biochemical; activation, % at 7.7 µM; 2,000 compounds, 17% hits; shares compounds with LEDGF integ inh; in the data active = activation above about 8.9%
TRFRET interf – counter-screen for LEDGF/p75 integration inhibitors: TR-FRET optical interference; TR-FRET optical interference counterscreen, HIV-1 IN multimerization; 2,000 tested, under 10 active; inhibition, % at 7.7 µM; shares compounds with LEDGF integ inh;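 active = inhibition above the mean over all tested compounds plus 3 SD, which no compound reached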
IN-LEDGF confirm – LEDGF/p75-dependent HIV-1 integration inhibition, confirmation. shares compounds with LEDGF integ inh. 2,000 compounds, 36% hits. TR-FRET LEDGF/p75-dependent HIV-1 integration, biochemical. inhibition, % at 3.7 µM; in the data active = inhibition above about 14%
Numbers stand for hits; i = inactive; nt = not tested or not shown. A selection: hits, their analogues and other compounds. The true share with any hit is near 1.8%.

SMILES | NSD2 HMT inh | LEDGF integ inh | CASP6 VEID inh | TDP2 inh | UHRF1 binding | MBD2 inh | IN multimer act | TRFRET interf | IN-LEDGF confirm
COc1cc(O)c(C(C)=O)c(CC(=O)O)c1 | nt | 31.3 | i | i | 28.5 | i | 32.7 | i | 59.4
COc1cc(N)c2ncccc2c1Cl | i | 44 | 56 | 47 | i | i | i | i | i
CNc1ccc(Br)cc(C(=O)/C=C/c2ccc(OC)cc2OC)c1=O | nt | 13.4 | nt | i | i | i | i | i | i
O=C(Nc1cccs1)Nc1ccccc1Cl | i | 14.7 | nt | i | i | i | i | i | i
Cc1ccc(S(=O)(=O)Nc2ccc3c(c2)CC(=O)N([C@@H](C)CO)C[C@@H](C)[C@@H](CN(C)C)O3)cc1 | nt | nt | i | nt | nt | nt | nt | nt | nt
CC(=O)c1ccc(-c2cnc3c(NC=O)cc(-c4cnn(C)c4)cn23)cc1 | i | 23.9 | i | i | i | i | i | i | i
O=C(NCC1CC1)c1cccc2c1C(=O)c1ccc(N3CCCC3)cc1S2(=O)=O | nt | 27.4 | i | i | i | i | i | i | i
Cc1cc2nc3n(c2cc1C)CC1CC(C(=O)NCc2ccco2)N(C)C31 (stereo not drawn) | nt | 27 | i | i | 45 | i | i | i | i
CC(=O)N1CCN(c2ccc(N)cc2)CC1 | nt | 26 | 36 | i | i | i | i | i | i
C[C@@H]1CN([C@@H](C)CO)C(=O)Cc2cc(NC(=O)NC3CCCCC3)ccc2O[C@H]1CN(C)S(=O)(=O)c1ccc(F)cc1 | nt | nt | i | nt | nt | nt | nt | nt | nt
CCOc1ccc2c(c1)C(C)=CC(C)(C)N2C(=O)Nc1ccccc1F | 65 | 22 | i | 34 | i | i | i | i | i
COc1cc(NC(=S)NCc2cccnc2)c(OC)cc1Cl | i | 79.5 | i | i | i | i | i | i | i
C=CCNC(=S)N1N=C(c2ccco2)CC1c1ccco1 (stereo not drawn) | i | 17.3 | i | i | i | i | i | i | i
COc1cc(OC)c(C2CC(=O)N3CN(C)CSC3=C2C#N)cc1OC (stereo not drawn) | nt | i | i | i | i | i | nt | nt | nt
C#CCNC(=O)C[C@@H]1C[C@@]2(C(=O)OCC)CCCC=C2N(Cc2ccccc2)C1=O | nt | 19 | i | i | i | i | i | i | i
O=C(C[C@H]1CC[C@H](NC(=O)c2ccccc2)[C@@H](CO)O1)NCc1ccncn1 | nt | nt | i | nt | nt | nt | nt | nt | nt
CCOc1nc(Nc2ccccc2)nc(OCC)n1 | i | 23.5 | i | i | i | i | i | i | i
Cc1ncc([N+](=O)[O-])n1CC(=O)Nc1cc(Cl)ccc1Cl | i | 52 | i | i | i | i | i | i | i
S=C(NC1CCCCC1)N1CCN(Cc2ccccc2Cl)CC1 | i | i | i | i | i | i | nt | nt | nt
COc1ccccc1COC(=O)N/C=C/c1ccco1 | i | 13.8 | nt | i | i | i | i | i | 17.1
COCC(=O)N1CC2(C1)[C@H](c1ccccc1)[C@H](CO)N2Cc1ccccc1OC | nt | nt | i | nt | nt | nt | nt | nt | nt
CS(=O)(=O)N1CCN(c2ccc(NC(=O)CSc3ccc(Cl)cc3)cc2)CC1 | i | 63 | i | i | i | i | i | i | i
O=C(NCCc1ccccc1)C(=O)NCC1CCCO1 (stereo not drawn) | i | 84.1 | i | i | i | i | i | i | i
Cc1nn(-c2ccccc2)c2c1C(c1ccco1)C(C#N)=C(N)O2 (stereo not drawn) | nt | i | nt | i | i | i | nt | nt | nt
O=c1cc(-c2ccc(O)cc2)oc2cc(O)cc(O)c12 | nt | i | i | i | i | i | nt | nt | nt
COc1ccc2c3c(n(C)c2c1)[C@@H](CO)NCC31CN(C(=O)Nc2ccccc2F)C1 | nt | nt | i | nt | nt | nt | nt | nt | nt
